Rows were chosen to be rich in hits. Some 3.7% of all compounds tested hit in one or more screens of this group.
KCNK9 inh: KCNK9 potassium channel inhibitors, primary screen, HEK293 cells, thallium flux. FluxOR thallium flux fluorescence; active compounds read low. actives 1.2% (n = 310,000). AID 488922, 2010. B-score at 10 µM. Potassium channel subfamily K member 9 (Homo sapiens), Q9NPC2;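 active means ratio B-score over 3 SD below the library mean, with starting fluorescence within 5 SD of its mean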;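 further: negative B-score means less thallium flux so channel inhibition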
Target sequence (Q9NPC2 whole entry, looked up): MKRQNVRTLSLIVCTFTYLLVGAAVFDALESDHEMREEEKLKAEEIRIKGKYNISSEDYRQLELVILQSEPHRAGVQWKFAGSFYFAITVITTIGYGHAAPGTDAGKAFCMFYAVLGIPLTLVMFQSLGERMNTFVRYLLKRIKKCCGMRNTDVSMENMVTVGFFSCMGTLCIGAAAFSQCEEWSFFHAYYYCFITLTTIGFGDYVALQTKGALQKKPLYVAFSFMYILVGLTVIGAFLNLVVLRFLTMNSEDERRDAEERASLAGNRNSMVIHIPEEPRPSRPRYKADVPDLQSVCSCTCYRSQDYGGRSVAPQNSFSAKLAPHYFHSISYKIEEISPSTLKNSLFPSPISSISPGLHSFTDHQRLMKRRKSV
hERG rescue: hERG rescue from dofetilide block, primary screen, cell-based, CHO-hERG, FluxOR thallium flux, dofetilide IC70 | Voltage-gated inwardly rectifying potassium channel KCNH2 (Homo sapiens), Q12809 | dofetilide IC70 present | activation (rescue from dofetilide block), less the hit threshold, % at 10 µM | actives 0.51% (n = 310,000) | AID 1511, 2009;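 active means activation above the mean of controls blocked by dofetilide plus 5 SD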;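 further: thallium influx through hERG after potassium depolarization seen as dye fluorescence rise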
Kir21 inh: inhibitors of mouse Kir2.1 inward-rectifier potassium channel; B-score at 10 µM; HEK293-Kir2.1, FluxOR thallium flux fluorescence; active compounds read low; actives 0.85% (n = 310,000); AID 1672, 2009; Inward rectifier potassium channel 2 (Mus musculus), P35561;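 active means fluorescence ratio B-score at or below minus 3 SD of library scores, with starting-brightness B-score within 2 SD, cut at about -4.2 in these data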;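 further: channel flux triggered by added potassium and thallium sulfate stimulus; B-score of peak minus minimum fluorescence over baseline after thallium stimulus; more negative B-score means stronger Kir2.1 block with less thallium influx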
KCNQ1 inh: inhibitors of human KCNQ1 channel, primary screen, cell-based, thallium flux, high-throughput | CHO-K1 KCNQ1, FluxOR thallium flux fluorescence; active compounds read high | B-score at 10 µM | actives 1.3% (n = 310,000);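 active means compounds whose thallium flux B-score, printed positive for inhibition, exceeds three library SD while starting fluorescence stays within three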;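 further: channel opened by potassium depolarization with thallium stimulus after 20 min compound exposure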
KCNK3 inh: human KCNK3 channel inhibitors, primary screen, CHO cells, FluxOR thallium flux, B-score; FluxOR fluorescence; active compounds read low; B-score at 10 µM; actives 0.84% (n = 340,000); AID 602410, 2012;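 active means B-score under library mean minus 4 SD, starting fluorescence ratio at most library mean plus 5 SD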;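 further: more negative B-score means stronger inhibition of thallium flux through KCNK3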
Target sequence (O14649 whole entry, looked up): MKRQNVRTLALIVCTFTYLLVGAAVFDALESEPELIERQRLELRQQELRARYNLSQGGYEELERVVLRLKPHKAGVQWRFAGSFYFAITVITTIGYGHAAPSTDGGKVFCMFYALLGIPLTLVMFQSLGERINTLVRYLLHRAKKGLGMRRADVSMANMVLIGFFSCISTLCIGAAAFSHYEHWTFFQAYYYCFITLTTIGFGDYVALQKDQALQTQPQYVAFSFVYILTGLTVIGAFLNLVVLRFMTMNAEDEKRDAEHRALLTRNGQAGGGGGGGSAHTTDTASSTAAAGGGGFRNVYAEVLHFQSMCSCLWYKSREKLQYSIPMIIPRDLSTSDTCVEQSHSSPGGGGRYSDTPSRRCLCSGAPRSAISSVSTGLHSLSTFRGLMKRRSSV
KCNQ1 pot: potentiators or activators of KCNQ1 channel, primary screen, cell-based, thallium flux, high-throughput. Potassium voltage-gated channel subfamily KQT member 1 (Homo sapiens), P51787. CHO-K1 KCNQ1, thallium flux FluxOR fluorescence; active compounds read high. B-score at 10 µM. actives 0.35% (n = 310,000). AID 2648, 2010;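 active means fluorescence ratio B-score, a plate-corrected score, at least three library SD, with initial intensity B-score within 5 SD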
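assay system = CHO-K1 cells stably expressing KCNQ1 | medium = assay buffer, equal DMSO in all wells | timing = 37 °C overnight plating, 90-min dark dye load, 20-min compound pretreatment | measured by = kinetic FluxOR thallium fluorescence, 10-s 1-Hz baseline, 110-s post-stimulus read | measure = fluorescence change relative to baseline, converted to B score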
KCNQ1 inh valid: KCNQ1 potassium channel inhibitors, confirmation, cell-based, Tl flux, duplicate. shares compounds with KCNQ1 inh. KCNQ1 cell line, FluxOR thallium flux fluorescence. inhibition, % at 10 µM. actives 93% (n = 1,600);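 active means primary screen active, with duplicate mean exceeding buffer control mean plus 3 SD of buffer wells, cut at about 28% in these data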;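 further: 0% = buffer control ratio and 100% = XE991 inhibitor control ratio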
CHO Tl flux: thallium flux effects in parental CHO cells, counter-screen for KCNQ1 inhibitor project, cell-based, Tl flux. shares compounds with KCNQ1 inh. parental CHO-K1, FluxOR thallium flux fluorescence ratio; active compounds read low; zero means no signal rise above baseline. fluorescence ratio (Tl flux) at 10 µM. actives 21% (n = 1,600). AID 588366, 2011;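 active means mean of duplicate thallium-flux fluorescence ratios in parental host cells more than 5 SD below the buffer control mean, cut at about 0.38 in these data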;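 further: ratio is peak minus minimum fluorescence divided by baseline fluorescence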
KCNQ1 APC inh: KCNQ1 channel inhibitors, confirmation, orthogonal assay, cell-based, automated electrophysiology; shares compounds with KCNQ1 inh; KCNQ1-CHO cells, automated patch clamp current; calls only at 10 µM; actives 20% (n = 490); AID 624120, 2012;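 active means KCNQ1 current drop exceeding 3 SD of negative control wells, seen in both duplicate runs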;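 further: steady state current during a 2 s step from -80 to +40 mV; negative values mean current inhibition and positive values mean potentiation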
KCNQ2 inh: KCNQ2 channel inhibition, selectivity assay for KCNQ1 inhibitor project, cell-based; shares compounds with KCNQ1 inh; KCNQ2 cells, FluxOR thallium flux fluorescence; inhibition, % at 10 µM; actives 71% (n = 1,600); AID 651746, 2012;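 active means mean percent inhibition of the KCNQ2 thallium signal more than 5 SD above the buffer-only control wells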;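 further: KCNQ2 expressed in CHO cells; 0% = buffer control wells and 100% = XE-991 inhibitor control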
KCNQ1-KCNE1 inh: KCNQ1/KCNE1 channel inhibition, selectivity assay for KCNQ1 inhibitor project, CHO-K1 cells, thallium flux, FluxOR; shares compounds with KCNQ1 inh; FluxOR thallium flux fluorescence; inhibition, % at 10 µM; actives 77% (n = 1,600); AID 652147, 2013;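 active means mean percent inhibition of duplicate wells above the buffer-only control mean plus 3 SD of those controls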;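 further: 0% = buffer only wells and 100% = XE-991 inhibitor control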
* hit, by the source's call.

How did Cc1ccc(N(C(=O)c2ccco2)C(C(=O)NC2CCCC2)c2ccco2)c(C)c1 (centres undefined) do in these assays?
KCNK9 inh: inactive; hERG rescue: -8.9; Kir21 inh: -0.88; KCNQ1 inh: 7*; KCNK3 inh: inactive; KCNQ1 pot: inactive; KCNQ1 inh valid: 81.5*; CHO Tl flux: 0.444; KCNQ2 inh: 75.7%*; KCNQ1-KCNE1 inh: 61.0%*

Results for CCCCCc1ccnc(CC(=O)c2ccc(OC)cc2)c1 ?
KCNK3 inh: inactive

Results for CN(CCCCOc1ccc(F)cc1)Cc1ccccc1 ?
KCNK9 inh: inactive; hERG rescue: -2.6; Kir21 inh: -0.01; KCNQ1 inh: inactive; KCNK3 inh: inactive; KCNQ1 pot: inactive

How did N=c1oc2ccc(Br)cc2cc1C(=O)NC1CCCCCC1 do in these assays?
KCNK9 inh: inactive; hERG rescue: -5.4; Kir21 inh: -2.21; KCNQ1 inh: inactive; KCNK3 inh: inactive; KCNQ1 pot: inactive

How did Cc1ccc(S(=O)(=O)c2cc3c(=O)n4ccccc4nc3n(CCc3ccccc3)c2=N)cc1 do in these assays?
KCNK9 inh: inactive; hERG rescue: -6.3; Kir21 inh: 0.51; KCNQ1 inh: 6*; KCNK3 inh: inactive; KCNQ1 pot: inactive; KCNQ1 inh valid: 100.5*; CHO Tl flux: 0.36*; KCNQ2 inh: 118.0%*; KCNQ1-KCNE1 inh: 140.5%*

What do the screens show for `NC1=NC[C@H](c2ccccc2)N1CCCCC1CCCCC1`?
KCNK9 inh: inactive; hERG rescue: -14.8; Kir21 inh: -6.74*; KCNQ1 inh: 9*; KCNK3 inh: inactive; KCNQ1 pot: inactive; KCNQ1 inh valid: 116.5*; CHO Tl flux: 0.396; KCNQ1 APC inh: active; KCNQ2 inh: 120.3%*; KCNQ1-KCNE1 inh: 87.5%*

How did COc1ccc(C)cc1NC(=O)CCCN1C(=S)NC(C)(C)CC1C (centres undefined) do in these assays?
KCNK9 inh: inactive; hERG rescue: -11.9; Kir21 inh: -0.63; KCNQ1 inh: 6*; KCNK3 inh: inactive; KCNQ1 pot: inactive; KCNQ1 inh valid: 0.0; CHO Tl flux: 0.482; KCNQ2 inh: inactive; KCNQ1-KCNE1 inh: inactive

What do the screens show for `c1ccc(Cn2ncc3c(N4CCN(C(c5ccccc5)c5ccccc5)CC4)ncnc32)cc1`?
KCNK9 inh: inactive; hERG rescue: 9.4*; Kir21 inh: 1.68; KCNQ1 inh: 10*; KCNK3 inh: inactive; KCNQ1 pot: inactive; KCNQ1 inh valid: active; CHO Tl flux: 0.376*; KCNQ2 inh: inactive; KCNQ1-KCNE1 inh: inactive

What do the screens show for `O=C1CSC(c2cn(-c3ccccc3)nc2-c2ccccc2)N1Cc1ccco1` (centres undefined)?
KCNK9 inh: inactive; hERG rescue: -11.9; Kir21 inh: -0.45; KCNQ1 inh: 10*; KCNK3 inh: inactive; KCNQ1 pot: inactive; KCNQ1 inh valid: 134.0*; CHO Tl flux: 0.416; KCNQ1 APC inh: inactive; KCNQ2 inh: 107.7%*; KCNQ1-KCNE1 inh: 189.0%*

How did COc1ccc(NC(=O)CCCC(=O)OCC(=O)c2cccc(OC)c2)cc1 do in these assays?
KCNK9 inh: inactive; hERG rescue: -4.7; Kir21 inh: 1.41; KCNQ1 inh: inactive; KCNK3 inh: inactive; KCNQ1 pot: inactive

How did N#Cc1ccccc1S(=O)(=O)N1CCN(CC(O)CN2CCOCC2)CC1 (centres undefined) do in these assays?
KCNK3 inh: inactive

How did O=C(N/C=C/c1ccccc1)Nc1ccc(Cl)cc1 do in these assays?
KCNK9 inh: inactive; hERG rescue: -5.0; Kir21 inh: -0.19; KCNQ1 inh: 7*; KCNK3 inh: inactive; KCNQ1 pot: inactive; KCNQ1 inh valid: 61.5*; CHO Tl flux: 0.479; KCNQ2 inh: 64.3%*; KCNQ1-KCNE1 inh: inactive

How did CCOC(=O)c1oc2ccc(S(=O)(=O)n3nc(-c4cc(OC)c(OC)c(OC)c4)cc3N)cc2c1C do in these assays?
KCNK9 inh: inactive; hERG rescue: -35.8; Kir21 inh: -0.82; KCNQ1 inh: 7*; KCNK3 inh: inactive; KCNQ1 pot: inactive; KCNQ1 inh valid: 62.5*; CHO Tl flux: 0.419; KCNQ2 inh: 71.0%*; KCNQ1-KCNE1 inh: 109.5%*

What do the screens show for `CC1(C)CC(=O)C=C(Nc2ccc(Cl)cc2)C1`?
KCNK9 inh: inactive; hERG rescue: -2.2; Kir21 inh: 1.66; KCNQ1 inh: inactive; KCNK3 inh: inactive; KCNQ1 pot: inactive

What do the screens show for `COC(=O)C(C)Sc1nnc2n(-c3cccc(C)c3)c(=O)c3c4c(sc3n12)CCCC4` (centres undefined)?
KCNK9 inh: inactive; hERG rescue: -19.0; Kir21 inh: 0.47; KCNQ1 inh: 6*; KCNK3 inh: inactive; KCNQ1 pot: inactive; KCNQ1 inh valid: 42.0*; CHO Tl flux: 0.493; KCNQ2 inh: 87.0%*; KCNQ1-KCNE1 inh: 52.0%*
